Reference: ChEMBL document CHEMBL1144887, “Indanylidenes. 1. Design and synthesis of (E)-2-(4,6-difluoro-1-indanylidene)acetamide, a potent, centrally acting muscle relaxant with antiinflammatory and analgesic activity” (J Med Chem, 2003)

Assays:
Format in all cases: functional
[1] = test system: Rattus norvegicus; assay: Antiinflammatory activity in edema by Carrageenan pleurisy assay by oral administration at 20 mg/kg.
Procedure, shortened: (§1)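 Rat carrageenan pleurisy, 3 h. Single oral dose of 20 mg/kg, with separate read-outs for pleural cell counts and edema as percent inhibition. Each compound tested two or three times; average variation approximately 10%.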

[2] = test system: Rattus norvegicus; assay: Antiinflammatory activity in cells by Carrageenan pleurisy assay by oral administration at 20 mg/kg.; procedure, shortened: as §1
[3] = test system: Rattus norvegicus; assay: Percent inhibition for analgesic activity by trypsin-induced hyperalgesia assay at 20 mg/kg by oral administration in rats.
Procedure, shortened: (§2)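 Rat trypsin-induced hyperalgesia (mild analgesia). Percent inhibition at a single oral dose of 20 mg/kg. Each compound tested two or three times; average variation approximately 5%.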

[4] = test system: Mus musculus; assay: (§3) Percent effect profile muscle relaxation at 100 mg/kg by intraperitoneal administration in mouse using Straub-tail (ST) assay; details: ip
Procedure, shortened: (§4)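 Mouse morphine-induced Straub tail assay, scoring inhibition of sacro-coccygeus dorsalis contraction. Single ip dose of 100 mg/kg; percent effect reported. Compounds above 50% inhibition were then tested orally.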

[5] = test system: Mus musculus; assay: Sedation caused by oral administration was estimated using rotarod (RR) assay.
Procedure, shortened: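 Mouse rotorod test for sedation, oral dosing, generally at a minimum of three doses with N = 6 animals per dose group.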

[6] = test system: Mus musculus; assay: Effective dose required for muscle relaxation by oral administration in mouse using Straub-tail (ST) assay.
Procedure, shortened: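 Mouse morphine-induced Straub tail assay, scoring inhibition of sacro-coccygeus dorsalis contraction. Dosed ip or po, generally at a minimum of three doses with N = 6 animals per dose group.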

[7] = species: Mus musculus; assay: Ratio of rotarod to Straub-tail activity, which indicates the dose exhibiting muscle relaxant activity versus that producing sedation.
Procedure, shortened: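 Ratio of rotorod ED50 (po) to Straub tail ED50 (po), both measured in mice with oral dosing. Indicates separation between the muscle-relaxant dose and the sedating dose.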

[8] = test system: Rattus norvegicus; assay: Percent inhibition for analgesic activity by trypsin-induced hyperalgesia assay at 20 mg/kg by oral administration in rats; procedure, shortened: as §2
[9] = test system: Mus musculus; assay: as §3; details: ip; procedure, shortened: as §4; remark: listed apart in the source

SMILES	inhibition in vivo at 20 mg/kg [1] [%]	inhibition in vivo at 20 mg/kg [2] [%]	inhibition in vivo at 20 mg/kg [3] [%]	inhibition in vivo at 100 mg/kg [4] [%]	ED50 [5] [mg/kg]	ED50 [6] [mg/kg]	Ratio [7]	inhibition in vivo at 20 mg/kg [8] [%]	inhibition in vivo at 100 mg/kg [9] [%]	ED50 [9] [mg/kg]
O=C(/C=C1\CCc2ccc(F)cc21)NCCO	78	42	33	50	–	–	–	–	–	–
O=C(/C=C1\CCc2ccc(F)cc21)N1CCCC1	18	10	10	33	–	–	–	–	–	–
CON(C)C(=O)/C=C1\CCc2ccc(F)cc21	14	6	–	17	–	–	–	–	–	–
O=C(/C=C1\CCc2ccc(Br)cc21)NC1CC1	4	29	–	33	–	–	–	–	–	–
NC(=O)/C=C1/CCc2ccc(F)cc21	–	–	–	100	92	64	1.4	24	–	–
O=C(/C=C1\CCc2c(F)ccc(F)c21)NC1CC1	–	–	2	100	2	59	0.03	–	–	–
Cc1cccc2c1/C(=C/C(N)=O)CC2	–	–	–	100	56	82	0.7	12	–	–
O=C(/C=C1\CCc2c1ccc(F)c2F)NC1CC1	27	27	11	–	–	62	–	–	100	–
CCN(C)C(=O)/C=C1\CCc2ccc(F)cc21	44	20	77	100	–	100	–	–	–	–
O=C(/C=C1/CCc2ccc(Cl)cc21)NC1CC1	–	–	–	–	–	–	–	–	0	–
O=C(/C=C1\CCc2c(F)cc(F)cc21)NCCO	–	–	–	–	–	100	–	27	83	–
CNC(=O)/C=C1\CCc2cc(F)cc(F)c21	–	–	–	33	–	–	–	33	–	–
CCN(C)C(=O)/C=C1\CCc2c(F)cc(F)cc21	–	–	–	100	73	56	1.3	–	–	–
COc1ccc2c(c1)/C(=C/C(N)=O)CC2	3	1	–	–	–	–	–	–	0	–
O=C(/C=C1\CCc2c(Cl)cccc21)NC1CC1	45	28	–	100	66	58	1.1	–	–	–
N#Cc1ccc2c(c1)/C(=C/C(N)=O)CC2	–	–	21	–	–	–	–	–	–	33
COc1ccc2c(c1)CC/C2=C\C(N)=O	25	18	13	17	–	–	–	–	–	–
CNC(=O)/C=C1\CCc2ccc(Cl)cc21	25	0	17	16	–	–	–	–	–	–
NC(=O)/C=C1\CCc2c(Cl)cccc21	58	35	29	67	–	–	–	–	–	–
CNC(=O)/C=C1\CCc2ccc(Br)cc21	53	44	4	0	–	–	–	–	–	–
O=C(/C=C1\CCc2c(F)cc(F)cc21)NC1CC1	28	38	–	100	62	62	1	–	–	–

SMILES	inhibition in vivo at 20 mg/kg [1] [%]	inhibition in vivo at 20 mg/kg [2] [%]	inhibition in vivo at 20 mg/kg [3] [%]	inhibition in vivo at 100 mg/kg [4] [%]	ED50 [5] [mg/kg]	ED50 [6] [mg/kg]	Ratio [7]	inhibition in vivo at 20 mg/kg [8] [%]	inhibition in vivo at 100 mg/kg [9] [%]	ED50 [9] [mg/kg]
NC(=O)/C=C1\CCc2cc(F)ccc21	42	54	–	–	> 100	56	>~2	–	100	–
CC(C)NC(=O)/C=C1\CCc2c(F)cc(F)cc21	–	–	–	100	76	50	1.9	–	–	–
O=C(/C=C1\CCc2ccc(F)cc21)N1CCOCC1	31	7	–	100	–	90	–	–	–	–
CCNC(=O)/C=C1\CCc2ccc(F)cc21	63	45	40	100	136	70	1.9	–	–	–
O=C(/C=C1\CCc2cc(Cl)ccc21)NC1CC1	29	34	–	17	–	–	–	–	–	–
Cc1cccc2c1/C(=C/C(=O)NC1CC1)CC2	–	–	–	17	–	–	–	24	–	–
NC(=O)/C=C1\CCc2ccc(Br)cc21	21	38	–	100	–	96	–	–	–	–
NC(=O)CC1CCc2c(F)cc(F)cc21 (centres undefined)	–	–	–	–	–	–	–	11	50	–
CCCNC(=O)/C=C1\CCc2ccc(F)cc21	36	0	11	100	–	> 100	–	–	–	–
O=C(/C=C1\CCc2cc(F)c(F)cc21)NC1CC1	48	30	–	50	–	–	–	–	–	–
CNC(=O)/C=C1\CCc2cc(Cl)ccc21	44	40	25	50	–	–	–	–	–	–
O=C(/C=C1\CCc2ccc(Cl)cc21)NC1CC1	–	–	–	50	–	–	–	–	–	–
O=C(/C=C1\CCc2cc(F)cc(F)c21)NC1CC1	–	–	13	100	81	69	1.4	–	–	–
O=C(/C=C1\CCc2cc(F)ccc21)NC1CC1	–	–	–	–	193	81	2.4	–	100	–
NC(=O)/C=C1\CCc2c1ccc(F)c2F	82	77	41	100	50	45	1.1	–	–	–
CN(C)C(=O)/C=C1\CCc2c(F)cc(F)cc21	–	–	–	100	100	50	2	75	–	–
O=C(/C=C1\CCc2ccc(F)cc21)NC1CC1	7	5	–	100	62	66	0.9	–	–	–
O=C(/C=C1\CCc2ccc(F)cc21)NCC1CC1	21	0	–	50	–	–	–	–	–	–
Cc1cccc2c1CC/C2=C\C(=O)NC1CC1	7	15	–	–	64	40	1.6	–	100	–
O=C(/C=C1\CCc2ccc(F)cc21)N1CCC1	0	14	7	33	–	–	–	–	–	–
CCNC(=O)/C=C1\CCc2c(F)cc(F)cc21	–	–	63	67	–	–	–	–	–	–
